Experimental data pooled from the literature.
Each line is one published result; the experiments were not run side by side.
Target: Mitogen-activated protein kinase kinase kinase kinase 2 (MAP4K2, Homo sapiens, UniProt Q12851)
Sequence (Q12851 1-820, as in one of the studies): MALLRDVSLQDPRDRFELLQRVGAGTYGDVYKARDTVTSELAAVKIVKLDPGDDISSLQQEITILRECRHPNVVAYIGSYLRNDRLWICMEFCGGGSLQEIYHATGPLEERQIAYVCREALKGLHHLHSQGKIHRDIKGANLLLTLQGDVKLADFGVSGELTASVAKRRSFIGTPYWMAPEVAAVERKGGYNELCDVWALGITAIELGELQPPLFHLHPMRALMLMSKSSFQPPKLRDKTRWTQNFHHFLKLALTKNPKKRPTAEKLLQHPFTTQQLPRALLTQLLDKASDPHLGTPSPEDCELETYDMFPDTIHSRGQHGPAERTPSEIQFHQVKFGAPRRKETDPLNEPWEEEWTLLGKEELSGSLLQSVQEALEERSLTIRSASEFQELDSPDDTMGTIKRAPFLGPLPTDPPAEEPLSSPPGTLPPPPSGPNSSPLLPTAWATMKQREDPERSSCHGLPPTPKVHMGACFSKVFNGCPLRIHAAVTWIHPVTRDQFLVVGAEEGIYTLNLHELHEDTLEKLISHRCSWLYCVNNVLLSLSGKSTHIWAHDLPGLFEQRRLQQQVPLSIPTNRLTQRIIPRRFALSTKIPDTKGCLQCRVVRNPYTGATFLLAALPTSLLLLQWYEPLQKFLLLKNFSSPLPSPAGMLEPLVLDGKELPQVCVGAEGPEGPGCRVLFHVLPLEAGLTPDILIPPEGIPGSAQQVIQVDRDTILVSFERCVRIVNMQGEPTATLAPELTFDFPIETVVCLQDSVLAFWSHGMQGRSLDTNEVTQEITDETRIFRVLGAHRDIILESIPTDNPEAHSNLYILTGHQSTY

| Structure (SMILES) | read-out | technique | tested at | remaining binding [%] |
| --- | --- | --- | --- | --- |
| CNC(=O)[C@@H]1CC[C@@H](n2c(-c3ccc4cnccc4c3)nc3ccc(C(=O)NCc4cccc(C(N)=O)c4)cc32)C1 | binding | competition with immobilised ligand | 1 µM | 100 |
| CN(C)c1ncnc(-c2ccc3nc(Nc4cc(CN5CCN(C(=O)CC(F)(F)F)CC5)ccn4)[nH]c3c2)c1Cl | cell-free assay | competition with immobilised ligand | 1 µM | 69 |
| CC1CCCN1c1nccc(-c2cnn3ncccc23)n1 (stereo not shown) | binding |  | 1 µM | 100 |
| COc1cnc(Nc2cccc(S(N)(=O)=O)c2)nc1N1CCN(c2ccccc2)C(=O)C1 | binding | competition with immobilised ligand | 1 µM | 95 |
| F[C@@H]1CCN(c2nccc(-c3cnn4ncccc34)n2)C1 | binding |  | 1 µM | 100 |
| O=C(NCCCN1CCOCC1)c1ccc(Nc2ncc(Cl)c(-c3ccc(Cl)s3)n2)cc1 | binding | competition with immobilised ligand | 1 µM | 31 |
| O=C(Nc1c[nH]nc1C(=O)NC1CCNCC1)c1cc(F)cc(F)c1 | binding | competition with immobilised ligand | 1 µM | 69 |
| CNCc1ccccc1-c1csc([C@H](C)Nc2nc(C)nc3cc(OC)c(OC)cc23)c1 | cell-free assay | competition with immobilised ligand | 1 µM | 97 |
| N[C@@H]1CCN(c2nccc(-c3cnn4ncccc34)n2)C1 | binding |  | 1 µM | 100 |
| CCN1CCN(Cc2ccc(C(=O)Nc3ccc(C)c(Oc4ccc5c(c4)CC(=O)N5)c3)cc2C(F)(F)F)CC1 | binding | competition with immobilised ligand | 1 µM | 100 |
| O=C(NC[C@@H]1[C@H]2CN(C(=O)OCc3cc(C(F)(F)F)cc(C(F)(F)F)c3)C[C@@H]12)c1ccc2[nH]nnc2c1 | cell-free assay | competition with immobilised ligand | 1 µM | 92 |
| COc1ccnn2ncc(-c3ccnc(N(C)C)n3)c12 | binding |  | 1 µM | 73 |
| CNC(=O)Nc1ccc2c(c1)CC[C@@]21OC(=O)N(CC(=O)N(Cc2ccc(F)cc2)[C@@H](C)C(F)(F)F)C1=O | cell-free assay | competition with immobilised ligand | 1 µM | 76 |
| C[C@H]1CCN(c2nccc(-c3cnn4ncccc34)n2)C1 | binding |  | 1 µM | 71 |
| O=C(NCc1ncc(C(F)(F)F)cc1Cl)c1ccc2c(c1)C1(CCS(=O)(=O)CC1)[C@@H](C1CC1)N2S(=O)(=O)c1ccc(F)cc1 | cell-free assay | competition with immobilised ligand | 1 µM | 91 |
| O=C(NCCCN1CCOCC1)c1ccc(Nc2nccc(-c3cc4ccccc4s3)n2)cc1 | binding | competition with immobilised ligand | 1 µM | 73 |
| CN(C)c1nccc(-c2cnc3ncccn23)n1 | binding |  | 1 µM | 54 |
| c1cncc(-c2cccc(Nc3nccc(NC4CCCCC4)n3)c2)c1 | binding | competition with immobilised ligand | 10 µM | 67 |
| O=C(Nc1cnc(Oc2ccc(F)cc2)nc1)N1CCc2ncccc2[C@@H]1c1ccc(F)cc1 | cell-free assay | competition with immobilised ligand | 1 µM | 100 |
| CN(C)c1ncc(F)c(-c2cnn3ncccc23)n1 | binding |  | 1 µM | 82 |
| Cc1cnc(Nc2ccc(C(=O)N3CCC(N4CCCC4)CC3)cc2)nc1-c1cc2ccccc2s1 | binding | competition with immobilised ligand | 1 µM | 41 |
| C[C@H](c1cccc(C#N)c1)n1cc(Cl)cc(C(N)=O)c1=N | cell-free assay | competition with immobilised ligand | 1 µM | 99 |
